According to article PMC4180826 (Scientific Reports, 2014):

Legend:
[1] = "under the same conditions"; cited from earlier work
Fe = type: binding; conditions: until molar ratio Fe (II) to peptide 1 of 1:1; peptide 1 10.0 μM; TBS pH 7.4
[2] = Transmission electron microscopy, aggregation and disaggregation; type: physicochemical
How it was run: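 Droplets of the peptide, the test compound, or the test compound bound to NK1R at 1:1 molar ratio were placed on carbon-coated holey grids. The NK1R sample alone was negatively stained with sodium phosphotungstate and dried at room temperature for 12 h before TEM imaging.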

[3] = Relaxivity r1, 0.5 T MR system; type: physicochemical; conditions: TBS pH 7.4, 50.0 mM Tris, 50.0 mM NaCl, 37 °C, 1-100 μM, inversion recovery, slope of 1/T1 versus concentration
[4] = biological target: probe 1 (terpyridine-Fe (II) complex of the Gd (III)-DOTA peptide 1, a modified substance P); test: T1 relaxation rate
[5] = biological target: probe 1 (terpyridine-Fe (II) complex of the Gd (III)-DOTA peptide 1, a modified substance P); test: other fluorescence titration
[6] = biological target: probe 1 (terpyridine-Fe (II) complex of the Gd (III)-DOTA peptide 1, a modified substance P); test: fluorescence polarisation

In the case of O=C([O-])CN(CCN(CC(=O)[O-])CC(=O)O)CCN(CC(=O)[O-])CC(=O)O.[Gd+3] [Gd-(DTPA)], the “relaxivity r1, clinical contrast agents” value [1] is given as 4.6 mM⁻¹ s⁻¹.

In the case of CC(O)CN1CCN(CC(=O)[O-])CCN(CC(=O)[O-])CCN(CC(=O)[O-])CC1.[Gd+3] (stereo not shown) [Gd-(HP-DO3A)], the “relaxivity r1, clinical contrast agents” value [1] is given as 4.3 mM⁻¹ s⁻¹.

In the case of “MLGFFQQPKPRKKKKKK(Tpy)K(Tpy)KK(Dye)DOTA [peptide 1]”, the “fluorescence at 610 nm upon addition of Fe (II) ions” value (Fe) is reported as “decreased”, the “length (TEM)” value ([2]; nanofibers, peptide 1 alone, 10.0 μM in TBS pH 7.4) is reported as “several hundred nm” and the “diameter (TEM)” value ([2]; threadlike network of nanofibers, peptide 1 alone, 10.0 μM in TBS pH 7.4) is reported as “approximately 3.5 nm”. For the same molecule, the “relaxivity r1” value [3] was 11.8 mM⁻¹ s⁻¹.

For “neurokinin-1 receptor (NK1R), recombinant”, the stoichiometry N [4] was 1 probe 1:NK1R, the fold increase of the fluorescence intensity of probe 1 at 610 nm [5] was 3 fold and the Kd [6] was 2300 nM.

B1: NK1R: recombinant NK1R (TACR1) expressed in Rosetta (DE3), purified using nickel affinity chromatography (protein)
chain: MDNVLPVDSDLSPNISTNTSEPNQFVQPAWQIVLWAAAYTVIVVTSVVGNVVVMWIILAHKRMRTVTNYFLVNLAFAEASMAAFNTVVNFTYAVHNEWYYGLFYCKFHNFFPIAAVFASIYSMTAVAFDRYMAIIHPLQPRLSATATKVVICVIWVLALLLAFPQGYYSTTETMPSRVVCMIEWPEHPNKIYEKVYHICVTVLIYFLPLLVIGYAYTVVGITLWASEIPGDSSDRYHEQVSAKRKVVKMMIVVVCTFAICWLPFHIFFLLPYINPDLYLKKFIQQVYLAIMWLAMSSTMYNPIIYCCLNDRFRLGFKHAFRCCPFISAGDYEGLEMKSTRYLQTQGSVYKVSRLETTISTVVGAHEEEPEDGPKATPSSLDLTSNCSSRSDSKTMTESFSFSSNVLS
For B1, the “diameter (TEM)” value ([2]; NK1R multimers, 1.0 μM, stained with sodium phosphotungstate 2.0 wt%, TBS pH 7.4) was “approximately 3.8 nm”.
